Measurements from ChEMBL document CHEMBL4665761, “Optimizing the Benefit/Risk of Acetyl-CoA Carboxylase Inhibitors through Liver Targeting” (J Med Chem, 2020).

Key:
[1] = molecular target: T1, OATP1B3 (Homo sapiens, UniProt Q9NPD5); test: Substrate activity at human OATP1B3 stably expressed in HEK293 cells assessed as ratio of total to passive cellular uptake at 1 uM incubated for 5 mins by LC/MS-MS analysis; format: ADME, cell-based; details: HEK293 cells stably expressing human OATP1B3
T1 sequence (Q9NPD5 whole entry): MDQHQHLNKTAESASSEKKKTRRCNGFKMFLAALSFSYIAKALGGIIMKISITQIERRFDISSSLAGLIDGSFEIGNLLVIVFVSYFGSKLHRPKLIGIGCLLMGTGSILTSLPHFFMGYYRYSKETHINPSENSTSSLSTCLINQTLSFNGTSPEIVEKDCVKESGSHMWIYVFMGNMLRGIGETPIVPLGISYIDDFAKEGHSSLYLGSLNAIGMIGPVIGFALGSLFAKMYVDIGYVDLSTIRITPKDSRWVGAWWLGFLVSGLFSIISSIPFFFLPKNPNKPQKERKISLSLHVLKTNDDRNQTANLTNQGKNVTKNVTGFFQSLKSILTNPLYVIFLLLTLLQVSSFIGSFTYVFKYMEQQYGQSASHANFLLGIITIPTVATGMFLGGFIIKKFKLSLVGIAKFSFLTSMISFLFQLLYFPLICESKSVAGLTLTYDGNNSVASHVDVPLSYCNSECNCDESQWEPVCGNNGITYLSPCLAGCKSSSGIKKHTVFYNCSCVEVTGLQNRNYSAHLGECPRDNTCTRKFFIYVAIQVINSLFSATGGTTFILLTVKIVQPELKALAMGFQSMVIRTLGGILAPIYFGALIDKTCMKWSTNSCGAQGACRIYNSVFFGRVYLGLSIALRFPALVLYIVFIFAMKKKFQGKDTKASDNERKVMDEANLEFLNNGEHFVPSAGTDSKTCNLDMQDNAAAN
In short: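 Transfected versus parental HEK293 cells exposed at 1 µM for 5 min at 37 °C. Ratio is total (transfected) over passive (parental) uptake; >2 denotes substrate.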

[2] = Fraction unbound in human plasma by equilibrium dialysis method; format: ADME, cell-free
[3] = molecular target: Solute carrier family 22 member 2 (Homo sapiens, UniProt O15244); test: Inhibition of human SLC22A2 expressed in HEK293 cells in presence of para-aminohippuric acid/metformin; format: cell-based
[4] = molecular target: OATP2B1 (Homo sapiens, UniProt O94956); test: Substrate activity at human OATP2B1 stably expressed in HEK293 cells assessed as ratio of total to passive cellular uptake at 1 uM incubated for 0.5 to 4 mins by LC/MS-MS analysis; format: cell-based; details: HEK293 cells stably expressing human OATP2B1, time 0.5-4 min
In short: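 HEK293 cells stably transfected with the transporter, plus wild-type cells, grown to confluence in DMEM with 10% heat-inactivated FBS and 5 µg/mL blasticidin. Washed with HBSS/20 mM HEPES, pH 7.4, then incubated with compound at 37 °C for 0.5–4.0 min. Cells washed ice-cold, lysed in MeOH for LC-MS/MS, uptake normalized to BCA protein. Ratio = transfected/wild-type uptake, averaged over time points.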

[5] = molecular target: Solute carrier organic anion transporter family member 1B1 (Homo sapiens, UniProt Q9Y6L6); test: Inhibition of human OATP1B1 expressed in HEK293 cells n presence of rosuvastatin; format: cell-based
[6] = Inhibition of DNL in Sprague-Dawley rat assessed as reduction in DNL level in liver at 300 mg/kg, po pretreated with one hr followed by [14C]-acetate treatment and measured after 1 hr relative to control; format: functional
In short: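 Sprague-Dawley rats given single oral doses of 0.03–300 mg/kg in 0.5% methyl cellulose vehicle, n = 16 per dose. Read-out is incorporation of 14C-acetate into lipids in liver, bone marrow and lung, measured at 2 h post-dose relative to vehicle. Data are mean ± SEM. EC50 is reported with a 95% confidence interval.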

[7] = Clearance in cynomolgus monkey plasma at 1 mg/kg, iv and measured up to 72 hrs by LC/MS-MS analysis; format: ADME, organism-based, Macaca fascicularis
In short: (§1)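 Cynomolgus monkeys dosed 1 mg/kg IV as the tris salt in 2% N-methylpyrrolidone/98% sulfobutylether-β-cyclodextrin (12.5%) in 50 mM TRIS, pH 8.0, or PO as the tris salt. Plasma was analysed by LC-MS/MS, n = 2. CL = IV dose/AUC; Vss = dose/(AUC × elimination rate constant); Cmax taken from observed data.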

[8] = molecular target: T1, OATP1B3; test: Substrate activity at human OATP1B3 stably expressed in HEK293 cells assessed as ratio of total to passive cellular uptake at 1 to 3 uM incubated for 0.5 to 4 mins by LC/MS-MS analysis; format: ADME, cell-based; details: HEK293 cells stably expressing human OATP1B3, dose 1-3 µM, time 0.5-4 min
In short: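 Stably transfected HEK293 cells and wild-type parental cells, cultured to confluency in DMEM with 10% heat-inactivated FBS and 5 µg/mL blasticidin. Uptake at 1–3 µM in HBSS/20 mM HEPES pH 7.4, 37 °C, 0.5–4.0 min. Cells washed in ice-cold buffer, lysed in MeOH, quantified by LC-MS/MS and normalized to protein. Ratio is transfected/parental uptake; >2 denotes substrate.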

[9] = molecular target: Voltage-gated inwardly rectifying potassium channel KCNH2 (Homo sapiens, UniProt Q12809); test: Inhibition of human ERG at 100 uM
[10] = molecular target: Acetyl-CoA carboxylase 1 (Homo sapiens, UniProt Q13085); test: Uncompetitive inhibition of human ACC1 incubated for 15 mins in presence of ATP by Line weaver-Burk plot analysis
In short: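 Radioenzymatic assay with purified ACC isozymes, measuring [14C]-bicarbonate incorporation into [14C]-malonyl-CoA. Mode of inhibition taken from substrate concentration-dependence experiments varying ATP or carbonate. IC50 dose-response run at saturating ATP.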

[11] = Drug uptake in Wistar-Hannover rat assessed as plasma concentration at 10 mg/kg, po after 6 hrs by LC/MS-MS analysis; format: ADME, organism-based
In short: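 Male Wistar-Hannover rats, n = 2 or 3, given an oral suspension in 0.5% methyl cellulose with 0.1% Tween 80; one compound was dosed as the HCl salt. Total plasma and liver concentrations were measured 6 h post-dose. Kp = liver/plasma total concentration. Kpu,u uses fu values from equilibrium dialysis.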

[12] = molecular target: Solute carrier organic anion transporter family member 1B3 (Homo sapiens, UniProt Q9NPD5); test: Inhibition of human OATP1B3 expressed in HEK293 cells n presence of rosuvastatin; format: cell-based
[13] = system: Rattus norvegicus; test: Effect on triglyceride accumulation in Sprague-Dawley rat high fat dietary model at 3 mg/kg, po assessed as reduction in triglyceride level after 42 days by XPT clinical analyzer; format: functional; set-up: scale not given: the % may be the effect or the level left; details: time 42 day
In short: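 High-fat-diet-fed Sprague-Dawley rats dosed orally for 42 days, with chow-fed and vehicle controls, n = 10 per group. Read-out is hepatic triglyceride, reported as mean ± SEM.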

[14] = Ratio of drug uptake in Wistar-Hannover rat liver to plasma at 10 mg/kg, po after 6 hrs by LC/MS-MS analysis; format: ADME, organism-based; details: liver and plasma
In short: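 Male Wistar-Hannover rats (n = 2 or 3) dosed orally as a suspension in 0.5% methyl cellulose with 0.1% Tween 80. Plasma and liver sampled 6 h post-dose. Kp is total liver/plasma; Kpu,u uses unbound fractions from equilibrium dialysis of plasma and liver.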

[15] = Apparent volume of distribution at steady state in cynomolgus monkey plasma at 1 mg/kg, iv and measured up to 72 hrs by LC/MS-MS analysis; format: ADME, organism-based, Macaca fascicularis; details: read-out: Vdss(app); in short: as §1

OATP2B1, sequence (O94956 whole entry): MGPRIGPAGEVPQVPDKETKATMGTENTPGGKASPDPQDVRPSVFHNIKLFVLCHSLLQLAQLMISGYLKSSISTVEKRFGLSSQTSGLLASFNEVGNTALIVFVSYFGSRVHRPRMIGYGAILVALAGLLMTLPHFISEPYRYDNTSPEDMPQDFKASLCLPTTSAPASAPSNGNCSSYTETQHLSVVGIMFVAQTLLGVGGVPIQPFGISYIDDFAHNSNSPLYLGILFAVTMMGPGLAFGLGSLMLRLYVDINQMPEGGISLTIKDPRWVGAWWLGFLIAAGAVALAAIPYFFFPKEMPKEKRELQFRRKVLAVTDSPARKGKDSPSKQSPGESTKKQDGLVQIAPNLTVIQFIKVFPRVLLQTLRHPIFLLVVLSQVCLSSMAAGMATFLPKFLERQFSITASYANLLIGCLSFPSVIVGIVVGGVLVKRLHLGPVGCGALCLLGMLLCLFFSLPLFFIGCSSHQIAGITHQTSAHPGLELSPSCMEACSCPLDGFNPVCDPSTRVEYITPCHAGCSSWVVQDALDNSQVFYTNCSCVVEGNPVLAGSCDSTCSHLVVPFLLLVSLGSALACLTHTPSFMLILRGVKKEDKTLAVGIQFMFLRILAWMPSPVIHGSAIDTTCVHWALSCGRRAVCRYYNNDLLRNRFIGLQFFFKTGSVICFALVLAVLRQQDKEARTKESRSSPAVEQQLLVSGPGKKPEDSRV
Solute carrier family 22 member 2, sequence (O15244 whole entry): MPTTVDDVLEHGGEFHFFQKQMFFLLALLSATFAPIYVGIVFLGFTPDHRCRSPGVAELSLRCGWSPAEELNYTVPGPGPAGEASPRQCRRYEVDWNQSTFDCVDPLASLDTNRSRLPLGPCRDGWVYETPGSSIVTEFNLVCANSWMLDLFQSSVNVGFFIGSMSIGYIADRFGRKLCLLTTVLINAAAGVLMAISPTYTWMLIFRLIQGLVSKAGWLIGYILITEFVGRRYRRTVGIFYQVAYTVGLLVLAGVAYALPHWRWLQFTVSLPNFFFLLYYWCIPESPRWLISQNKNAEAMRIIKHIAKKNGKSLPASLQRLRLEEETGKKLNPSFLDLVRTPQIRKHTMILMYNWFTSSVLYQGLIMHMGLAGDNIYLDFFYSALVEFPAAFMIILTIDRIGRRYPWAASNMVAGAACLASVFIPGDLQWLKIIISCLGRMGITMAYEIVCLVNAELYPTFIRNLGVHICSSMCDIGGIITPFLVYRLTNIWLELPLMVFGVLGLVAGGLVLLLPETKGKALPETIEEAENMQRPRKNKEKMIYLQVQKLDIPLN
Voltage-gated inwardly rectifying potassium channel KCNH2, sequence (Q12809 whole entry): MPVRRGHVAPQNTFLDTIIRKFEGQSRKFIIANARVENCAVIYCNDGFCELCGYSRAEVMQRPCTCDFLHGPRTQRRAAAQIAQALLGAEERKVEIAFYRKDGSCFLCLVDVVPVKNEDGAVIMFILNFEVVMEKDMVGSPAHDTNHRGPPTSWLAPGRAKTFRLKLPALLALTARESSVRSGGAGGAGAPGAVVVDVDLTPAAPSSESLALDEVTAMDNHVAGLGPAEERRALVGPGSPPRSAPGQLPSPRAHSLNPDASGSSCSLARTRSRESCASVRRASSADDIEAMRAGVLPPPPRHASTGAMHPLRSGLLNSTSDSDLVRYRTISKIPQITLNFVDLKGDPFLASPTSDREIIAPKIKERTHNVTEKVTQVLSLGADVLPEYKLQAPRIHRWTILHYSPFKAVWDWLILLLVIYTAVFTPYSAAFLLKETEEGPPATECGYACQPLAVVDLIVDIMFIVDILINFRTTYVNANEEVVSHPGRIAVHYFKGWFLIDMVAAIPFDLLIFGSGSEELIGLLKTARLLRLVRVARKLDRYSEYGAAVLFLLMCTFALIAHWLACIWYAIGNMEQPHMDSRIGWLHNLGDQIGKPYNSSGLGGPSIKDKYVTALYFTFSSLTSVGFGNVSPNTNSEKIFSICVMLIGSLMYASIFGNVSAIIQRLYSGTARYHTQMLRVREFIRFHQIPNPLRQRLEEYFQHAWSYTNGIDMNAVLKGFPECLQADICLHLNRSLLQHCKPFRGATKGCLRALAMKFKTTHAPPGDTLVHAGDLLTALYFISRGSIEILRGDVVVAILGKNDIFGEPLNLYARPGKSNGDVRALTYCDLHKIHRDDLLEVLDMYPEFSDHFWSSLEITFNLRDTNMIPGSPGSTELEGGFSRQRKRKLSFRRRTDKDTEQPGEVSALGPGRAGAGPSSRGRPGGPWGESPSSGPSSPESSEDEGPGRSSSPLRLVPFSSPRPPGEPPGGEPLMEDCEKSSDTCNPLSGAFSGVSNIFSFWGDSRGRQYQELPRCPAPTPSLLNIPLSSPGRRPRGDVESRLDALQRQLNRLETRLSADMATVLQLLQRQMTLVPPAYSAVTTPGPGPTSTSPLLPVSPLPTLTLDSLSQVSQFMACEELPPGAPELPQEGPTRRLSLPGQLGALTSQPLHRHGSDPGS
Solute carrier organic anion transporter family member 1B1, sequence (Q9Y6L6 whole entry): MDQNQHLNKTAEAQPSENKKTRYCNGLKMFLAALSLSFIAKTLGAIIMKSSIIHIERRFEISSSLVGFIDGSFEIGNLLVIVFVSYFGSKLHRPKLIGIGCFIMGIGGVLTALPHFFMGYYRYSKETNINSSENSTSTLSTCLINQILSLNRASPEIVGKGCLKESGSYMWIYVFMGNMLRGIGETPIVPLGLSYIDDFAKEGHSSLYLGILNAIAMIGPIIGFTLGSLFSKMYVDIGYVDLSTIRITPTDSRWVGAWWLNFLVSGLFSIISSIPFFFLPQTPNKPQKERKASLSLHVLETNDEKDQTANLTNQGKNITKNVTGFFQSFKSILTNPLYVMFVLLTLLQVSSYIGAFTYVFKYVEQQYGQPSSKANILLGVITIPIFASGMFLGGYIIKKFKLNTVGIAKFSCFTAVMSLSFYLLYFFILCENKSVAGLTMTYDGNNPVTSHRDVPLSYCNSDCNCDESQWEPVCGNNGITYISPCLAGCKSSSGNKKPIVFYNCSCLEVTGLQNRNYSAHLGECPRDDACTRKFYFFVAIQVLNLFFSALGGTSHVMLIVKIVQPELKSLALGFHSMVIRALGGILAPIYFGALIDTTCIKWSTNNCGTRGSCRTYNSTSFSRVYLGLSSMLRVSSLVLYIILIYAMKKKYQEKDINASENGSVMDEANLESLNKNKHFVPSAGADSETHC

| Compound | uptake ratio at 5 min, 1 µM [1] | fraction unbound [2] | IC50 [3] | uptake ratio at 1 µM [4] | IC50 [5] | inhibition in vivo at 300 mg/kg [6] | clearance [7] | uptake ratio at up to 3 µM [8] | inhibition (INH) [9] | IC50 [10] | concentration at 6 h [11] | IC50 [12] | Activity [13] | Kp at 6 h [14] | Vd [15] |
| --- | --- | --- | --- | --- | --- | --- | --- | --- | --- | --- | --- | --- | --- | --- | --- |
| COc1cc(C(=O)N2CCC3(CC2)CC(=O)c2nn(C(C)(C)C)cc2O3)cc(-c2ccc(C(=O)O)cc2)n1 | 3.3 |  |  |  |  |  |  |  |  |  |  |  |  |  |  |
| COc1cc(C(=O)N2CCC3(CC2)CC(=O)c2c(cnn2C(C)C)C3)cc(-c2ccc(C(=O)O)cc2)n1 [CLESACOSTAT] |  | 0.006 | > 30 µM | 7 | 11.7 µM | 82% | 1.3 mL/min/kg | 2.5 | Not Active | 0.0124 µM | 314 ng/mL | 137 µM | 30% | 78 | 0.49 L/kg |
